From ChEMBL document CHEMBL1154352, “Toll-like receptor 7 selective synthetic oligoribonucleotide agonists: synthesis and structure-activity relationship studies” (J Med Chem, 2009) come the findings set out here.

Active and inactive are the calls of the source. The rule behind the calls is not given here.

Series [1] can be described thus: Metabolic stability in human serum assessed as full length product remaining after 10 mins by HPLC. In kind it is ADME, cell-free. To be noted: read-out: Stability. The method in brief: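 About 0.5 A260 units compound in 1% human serum in PBS, 37 °C; aliquot taken at 10 min, analysed by anion-exchange HPLC for percent intact full-length product.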
The target in series [2] is T1, Toll-like receptor 8 (Homo sapiens) (UniProt Q9NR97).
T1 sequence (whole entry): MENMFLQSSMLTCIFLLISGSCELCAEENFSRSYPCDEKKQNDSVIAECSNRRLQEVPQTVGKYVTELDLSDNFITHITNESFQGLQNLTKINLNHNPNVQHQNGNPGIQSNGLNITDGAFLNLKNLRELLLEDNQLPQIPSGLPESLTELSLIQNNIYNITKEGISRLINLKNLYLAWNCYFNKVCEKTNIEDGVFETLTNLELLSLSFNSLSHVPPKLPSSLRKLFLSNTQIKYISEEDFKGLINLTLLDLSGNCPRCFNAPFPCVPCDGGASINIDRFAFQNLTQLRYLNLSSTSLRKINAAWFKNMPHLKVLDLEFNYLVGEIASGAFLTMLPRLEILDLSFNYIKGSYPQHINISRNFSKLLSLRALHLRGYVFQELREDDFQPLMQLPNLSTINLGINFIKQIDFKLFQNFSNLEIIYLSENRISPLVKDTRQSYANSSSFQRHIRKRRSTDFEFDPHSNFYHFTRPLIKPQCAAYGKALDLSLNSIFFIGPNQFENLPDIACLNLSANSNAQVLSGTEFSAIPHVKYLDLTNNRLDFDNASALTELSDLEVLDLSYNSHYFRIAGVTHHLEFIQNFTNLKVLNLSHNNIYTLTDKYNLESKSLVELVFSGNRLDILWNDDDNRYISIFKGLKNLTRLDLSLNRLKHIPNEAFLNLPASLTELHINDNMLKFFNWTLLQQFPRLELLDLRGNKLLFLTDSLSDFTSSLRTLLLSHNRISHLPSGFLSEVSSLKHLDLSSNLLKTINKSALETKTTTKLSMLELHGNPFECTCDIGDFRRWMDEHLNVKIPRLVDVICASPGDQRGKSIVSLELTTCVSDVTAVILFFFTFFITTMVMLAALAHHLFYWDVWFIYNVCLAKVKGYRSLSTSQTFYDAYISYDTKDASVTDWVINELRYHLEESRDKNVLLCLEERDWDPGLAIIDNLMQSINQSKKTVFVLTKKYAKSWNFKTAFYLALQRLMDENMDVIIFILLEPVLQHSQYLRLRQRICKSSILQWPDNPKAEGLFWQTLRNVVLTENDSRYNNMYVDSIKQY
The series is described as follows: Activation of human TLR8 expressed in HEK293XL assessed as fold induction of NF-kappaB activity at 50 ug/ml after 18 hrs by reporter gene assay relative to control. The method in brief:
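HEK293 cells stably expressing human TLR7 or TLR8, transiently transfected with SEAP reporter plasmid; medium replaced, SIMRA compounds added, 18 h incubation. Supernatant SEAP measured by QuantiBlue; expressed as fold increase in NF-κB activity over PBS control. Tabulated data at 50 μg/mL, representative of three independent experiments.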

Series [3] concerns the target Toll-like receptor 3 (Homo sapiens) (UniProt O15455). The series is described as follows: Activation of human TLR3 expressed in HEK293 assessed as induction of NF-kappaB activity reporter gene assay. In kind it is cell-based. In general terms: Reporter assays use an easily measured gene product as a stand-in for the process of interest.
The species named for a further series is Homo sapiens. Nature of the series: Ratio of human TLR7 activity to human TLR8 activity. In a few lines: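 TLR7/TLR8 ratio computed from fold NF-κB (SEAP reporter) activation in HEK293 cells stably expressing human TLR7 versus TLR8, compounds at 50 μg/mL, 18 h exposure; representative of three independent experiments.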

Toll-like receptor 3 (Homo sapiens), sequence (O15455 whole entry): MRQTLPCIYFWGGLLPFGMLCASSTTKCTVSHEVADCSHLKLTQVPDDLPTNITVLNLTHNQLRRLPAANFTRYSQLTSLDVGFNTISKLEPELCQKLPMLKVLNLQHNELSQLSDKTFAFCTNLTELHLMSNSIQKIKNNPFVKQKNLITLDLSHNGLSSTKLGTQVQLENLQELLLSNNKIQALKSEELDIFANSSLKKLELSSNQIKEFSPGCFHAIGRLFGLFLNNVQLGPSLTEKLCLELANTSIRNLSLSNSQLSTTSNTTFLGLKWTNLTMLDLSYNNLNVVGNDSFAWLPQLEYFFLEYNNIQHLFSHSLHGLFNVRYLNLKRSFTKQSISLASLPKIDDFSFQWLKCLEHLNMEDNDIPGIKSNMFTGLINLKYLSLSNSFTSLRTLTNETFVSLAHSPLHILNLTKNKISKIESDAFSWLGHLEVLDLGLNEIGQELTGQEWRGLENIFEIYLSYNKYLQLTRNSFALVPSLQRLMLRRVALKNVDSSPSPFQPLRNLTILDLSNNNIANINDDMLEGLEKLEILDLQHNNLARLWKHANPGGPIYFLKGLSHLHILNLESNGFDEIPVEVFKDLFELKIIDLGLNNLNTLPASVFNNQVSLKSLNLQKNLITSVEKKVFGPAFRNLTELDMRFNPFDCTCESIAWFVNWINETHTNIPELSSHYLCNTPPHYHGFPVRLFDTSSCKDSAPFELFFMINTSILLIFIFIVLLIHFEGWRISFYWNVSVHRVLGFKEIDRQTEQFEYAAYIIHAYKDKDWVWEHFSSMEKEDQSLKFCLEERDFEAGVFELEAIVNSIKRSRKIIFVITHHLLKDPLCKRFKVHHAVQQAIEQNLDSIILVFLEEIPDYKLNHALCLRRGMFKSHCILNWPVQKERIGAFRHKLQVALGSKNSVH

On to `Nc1ccn([C@@H]2O[C@H](COP(=O)(S)O[C@H]3[C@@H](O)[C@H](n4ccc(N)nc4=O)O[C@@H]3COP(=O)(S)O[C@H]3[C@@H](O)[C@H](n4cnc5c(N)ncnc54)O[C@@H]3COP(=O)(S)O[C@H]3[C@@H](O)[C@H](n4ccc5c(=O)[nH]c(N)nc54)O[C@@H]3COP(=O)(S)O[C@H]3[C@@H](O)[C@H](n4ccc(=O)[nH]c4=O)O[C@@H]3COP(=O)(S)O[C@H]3[C@@H](O)[C@H](n4ccc(=O)[nH]c4=O)O[C@@H]3COP(=O)(S)O[C@H]3[C@@H](O)[C@H](n4ccc(N)nc4=O)O[C@@H]3COP(=O)(S)O[C@H]3[C@@H](O)[C@H](n4cnc5c(N)ncnc54)O[C@@H]3CO)[C@@H](OP(=O)(S)OC[C@H]3O[C@@H](n4ccc(=O)[nH]c4=O)[C@H](O)[C@@H]3OP(=O)(S)OC[C@H]3O[C@@H](n4ccc5c(=O)[nH]c(N)nc54)[C@H](O)[C@@H]3OP(=O)(S)OC[C@H]3O[C@@H](n4ccc(=O)[nH]c4=O)[C@H](O)[C@@H]3OP(=O)(S)OCC(O)COP(=O)(S)O[C@H]3[C@@H](O)[C@H](n4ccc(=O)[nH]c4=O)O[C@@H]3COP(=O)(S)O[C@H]3[C@@H](O)[C@H](n4ccc5c(=O)[nH]c(N)nc54)O[C@@H]3COP(=O)(S)O[C@H]3[C@@H](O)[C@H](n4ccc(=O)[nH]c4=O)O[C@@H]3COP(=O)(S)O[C@H]3[C@@H](O)[C@H](n4ccc(N)nc4=O)O[C@@H]3COP(=O)(S)O[C@H]3[C@@H](O)[C@H](n4ccc(N)nc4=O)O[C@@H]3COP(=O)(S)O[C@H]3[C@@H](O)[C@H](n4cnc5c(N)ncnc54)O[C@@H]3COP(=O)(S)O[C@H]3[C@@H](O)[C@H](n4ccc5c(=O)[nH]c(N)nc54)O[C@@H]3COP(=O)(S)O[C@H]3[C@@H](O)[C@H](n4ccc(=O)[nH]c4=O)O[C@@H]3COP(=O)(S)O[C@H]3[C@@H](O)[C@H](n4ccc(=O)[nH]c4=O)O[C@@H]3COP(=O)(S)O[C@H]3[C@@H](O)[C@H](n4ccc(N)nc4=O)O[C@@H]3COP(=O)(S)O[C@H]3[C@@H](O)[C@H](n4cnc5c(N)ncnc54)O[C@@H]3CO)[C@H]2O)c(=O)n1` (some centres not stated), for which the remaining at 10 min in series [1] came to 63%. For the same molecule, the fold change (FC) in series [2] is 0.7. Besides, the outcome in series [3] was inactive. Besides, the Ratio in the series listed under Homo sapiens amounted to 8.7.
The like results for `Nc1ccn([C@@H]2O[C@H](COP(=O)(S)O[C@H]3[C@@H](O)[C@H](n4ccc5c(=O)[nH]c(N)nc54)O[C@@H]3COP(=O)(S)O[C@H]3[C@@H](O)[C@H](n4cnc5c(N)ncnc54)O[C@@H]3COP(=O)(S)O[C@H]3[C@@H](O)[C@H](n4cnc5c(N)ncnc54)O[C@@H]3COP(=O)(S)O[C@H]3[C@@H](O)[C@H](n4ccc5c(=O)[nH]c(N)nc54)O[C@@H]3COP(=O)(S)O[C@H]3[C@@H](O)[C@H](n4ccc(=O)[nH]c4=O)O[C@@H]3COP(=O)(S)O[C@H]3[C@@H](O)[C@H](n4ccc(=O)[nH]c4=O)O[C@@H]3COP(=O)(S)O[C@H]3[C@@H](O)[C@H](n4cnc5c(N)ncnc54)O[C@@H]3COP(=O)(S)O[C@H]3[C@@H](O)[C@H](n4cnc5c(N)ncnc54)O[C@@H]3CO)[C@@H](OP(=O)(S)OC[C@H]3O[C@@H](n4ccc(=O)[nH]c4=O)[C@H](O)[C@@H]3OP(=O)(S)OC[C@H]3O[C@@H](n4ccc5c(=O)[nH]c(N)nc54)[C@H](O)[C@@H]3OP(=O)(S)OCC(O)COP(=O)(S)O[C@H]3[C@@H](O)[C@H](n4ccc5c(=O)[nH]c(N)nc54)O[C@@H]3COP(=O)(S)O[C@H]3[C@@H](O)[C@H](n4ccc(=O)[nH]c4=O)O[C@@H]3COP(=O)(S)O[C@H]3[C@@H](O)[C@H](n4ccc(N)nc4=O)O[C@@H]3COP(=O)(S)O[C@H]3[C@@H](O)[C@H](n4ccc5c(=O)[nH]c(N)nc54)O[C@@H]3COP(=O)(S)O[C@H]3[C@@H](O)[C@H](n4cnc5c(N)ncnc54)O[C@@H]3COP(=O)(S)O[C@H]3[C@@H](O)[C@H](n4cnc5c(N)ncnc54)O[C@@H]3COP(=O)(S)O[C@H]3[C@@H](O)[C@H](n4ccc5c(=O)[nH]c(N)nc54)O[C@@H]3COP(=O)(S)O[C@H]3[C@@H](O)[C@H](n4ccc(=O)[nH]c4=O)O[C@@H]3COP(=O)(S)O[C@H]3[C@@H](O)[C@H](n4ccc(=O)[nH]c4=O)O[C@@H]3COP(=O)(S)O[C@H]3[C@@H](O)[C@H](n4cnc5c(N)ncnc54)O[C@@H]3COP(=O)(S)O[C@H]3[C@@H](O)[C@H](n4cnc5c(N)ncnc54)O[C@@H]3CO)[C@H]2O)c(=O)n1` (some centres not stated) were, in that order, 76%, 0.7, “inactive” and 19.6.
For `Nc1ccn([C@@H]2O[C@H](COP(=O)(S)O[C@H]3[C@@H](O)[C@H](n4cnc5c(N)ncnc54)O[C@@H]3CO)[C@@H](OP(=O)(S)OC[C@H]3O[C@@H](n4ccc(=O)[nH]c4=O)[C@H](O)[C@@H]3OP(=O)(S)OC[C@H]3O[C@@H](n4ccc5c(=O)[nH]c(N)nc54)[C@H](O)[C@@H]3OP(=O)(S)OC[C@H]3O[C@@H](n4cnc5c(N)ncnc54)[C@H](O)[C@@H]3OP(=O)(S)OC[C@H]3O[C@@H](n4ccc5c(=O)[nH]c(N)nc54)[C@H](O)[C@@H]3OP(=O)(S)OC[C@H]3O[C@@H](n4cnc5c(N)ncnc54)[C@H](O)[C@@H]3OP(=O)(S)OC[C@H]3O[C@@H](n4ccc5c(=O)[nH]c(N)nc54)[C@H](O)[C@@H]3OP(=O)(S)OC[C@H]3O[C@@H](n4ccc(N)nc4=O)[C@H](O)[C@@H]3OP(=O)(S)OC[C@H]3O[C@@H](n4ccc(=O)[nH]c4=O)[C@H](O)[C@@H]3OP(=O)(S)OC[C@H]3O[C@@H](n4ccc(=O)[nH]c4=O)[C@H](O)[C@@H]3OP(=O)(S)OCC(O)COP(=O)(S)O[C@H]3[C@@H](O)[C@H](n4ccc(=O)[nH]c4=O)O[C@@H]3COP(=O)(S)O[C@H]3[C@@H](O)[C@H](n4ccc(=O)[nH]c4=O)O[C@@H]3COP(=O)(S)O[C@H]3[C@@H](O)[C@H](n4ccc(N)nc4=O)O[C@@H]3COP(=O)(S)O[C@H]3[C@@H](O)[C@H](n4ccc5c(=O)[nH]c(N)nc54)O[C@@H]3COP(=O)(S)O[C@H]3[C@@H](O)[C@H](n4cnc5c(N)ncnc54)O[C@@H]3COP(=O)(S)O[C@H]3[C@@H](O)[C@H](n4ccc5c(=O)[nH]c(N)nc54)O[C@@H]3COP(=O)(S)O[C@H]3[C@@H](O)[C@H](n4cnc5c(N)nc(N)nc54)O[C@@H]3COP(=O)(S)O[C@H]3[C@@H](O)[C@H](n4ccc5c(=O)[nH]c(N)nc54)O[C@@H]3COP(=O)(S)O[C@H]3[C@@H](O)[C@H](n4ccc(=O)[nH]c4=O)O[C@@H]3COP(=O)(S)O[C@H]3[C@@H](O)[C@H](n4ccc(N)nc4=O)O[C@@H]3COP(=O)(S)O[C@H]3[C@@H](O)[C@H](n4cnc5c(N)ncnc54)O[C@@H]3CO)[C@H]2O)c(=O)n1` (some centres not stated) the same measures were 79%, 2.4, “inactive” and 7.
